The source made the active and inactive calls. The calls are words filed in the database; no cut-off is given here.
How the values were obtained:
Trypanosoma brucei [1] = test: Induction of programmed cell death in Trypanosoma brucei bloodstream form assessed as death of total cell population at > 4 mM up to 24 hrs using propidium iodide staining by FACS analysis
Trypanosoma brucei [2] = test: Effect on cell cycle of Trypanosoma brucei bloodstream form assessed as induction of necrosis at 4 mM after 24 hrs using propidium iodide staining by FACS analysis; format: functional
Summary of the method: (§1)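 Bloodstream forms exposed 24 h at 37°C, 5% CO₂. Cells at 2 × 10⁶/ml incubated 10 min with propidium iodide (5 μg/ml), and uptake read by flow cytometry as a measure of membrane integrity. Digitonin (6 μM) served as the necrosis positive control.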

Trypanosoma brucei [3] = test: Induction of apoptosis-like programmed cell death in Trypanosoma brucei bloodstream form assessed as loss of mitochondrial-membrane potential at 1 mM after 24 hrs by TMRE staining; format: functional
Summary of the method: (§2)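 T. brucei MITat 1.2 (EATRO 427) bloodstream forms were grown axenically at 37°C, 5% CO₂ and exposed to DHA for 24 h. Cells at 10⁶/ml were stained with 25 nM TMRE in culture medium for 30 min at 37°C and read at once by flow cytometry. Depolarization control: valinomycin 100 nM. Lower fluorescence signifies lost membrane potential.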

Trypanosoma brucei [4] = test: Trypanocidal activity against Trypanosoma brucei bloodstream form at > 1 mM; format: functional, organism-based
Trypanosoma brucei [5] = test: Induction of apoptosis-like programmed cell death in Trypanosoma brucei bloodstream form assessed as increase in intracellular reactive oxygen species production at 3 mM after 24 hrs by FACS analysis; format: functional
Summary of the method: (§3)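 Bloodstream-form T. brucei MITat 1.2 (VSG 221, strain EATRO 427) were grown axenically at 37°C, 5% CO₂ and exposed to DHA for 24 h. Control and treated cells were then loaded with 10 μM dichlorofluorescein diacetate for 1 h at 37°C. Intracellular fluorescence intensity was read by flow cytometry.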

Trypanosoma brucei [6] = test: Effect on cell cycle of Trypanosoma brucei bloodstream form assessed as induction of necrosis at 3 mM after 24 hrs using propidium iodide staining by FACS analysis; format: functional
Summary of the method: as §1

Trypanosoma brucei [7] = test: Effect on morphological changes in Trypanosoma brucei bloodstream form assessed as increase in mitochondrion size at 3 mM after 24 hrs by transmission electron microscopy; format: functional, organism-based
Summary of the method: (§4)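 Parasites exposed 24 h to 3 mM DHA. 10⁸ cells fixed 1 h at 4°C in 2% glutaraldehyde in 0.2 M sodium cacodylate with 0.12 M sucrose, held overnight in buffer, postfixed in 1.5% osmium tetroxide and stained with 0.5% uranyl acetate. Dehydrated in ethanol, cleared in propylene oxide, embedded in Agar 100. Sections stained with 5% uranyl acetate and 0.4% lead citrate for TEM. Rapamycin (5 μM) served as the autophagy positive control.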

Trypanosoma brucei [8] = test: Effect on cell cycle of Trypanosoma brucei bloodstream form assessed as DNA content at 3 mM after 24 hrs using propidium iodide staining by FACS analysis; format: functional
Summary of the method: (§5)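 T. brucei bloodstream forms (MITat 1.2, strain EATRO 427), axenic culture at 37°C, 5% CO₂. Treated 24 h. At least 5 × 10⁵ cells washed in PBS, lysed hypotonically 30 min at room temperature in 10 mM phosphate buffer pH 7.4 with 6 μM digitonin. Nuclei stained with propidium iodide (10 μg/ml final) and analysed by flow cytometry for G₁/S/G₂ distribution and degraded DNA.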

Trypanosoma brucei [9] = test: Trypanocidal activity against Trypanosoma brucei bloodstream form at 4 mM up to 24 hrs by spectrophotometry; format: functional
Summary of the method: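 Proliferation measured in complete medium (33 mM glucose, 15% serum) with a range of DHA concentrations. Cell density followed over 24 h. Triplicate, SD.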

Trypanosoma brucei [10] = test: Induction of apoptosis-like programmed cell death in Trypanosoma brucei bloodstream form assessed as increase in intracellular reactive oxygen species production at 1 mM after 24 hrs by FACS analysis; format: functional
Summary of the method: as §3

Trypanosoma brucei [11] = test: Effect on morphological changes in Trypanosoma brucei bloodstream form assessed as increase in cell size at 5 mM after 20 hrs by scanning electron microscopy; format: functional, organism-based
Summary of the method: (§6)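 Cells grown 20 h with 5 mM DHA. Fixed and stained as for TEM (glutaraldehyde, osmium tetroxide, uranyl acetate), then dehydrated through 50, 75, 95 and 100% ethanol. Critical-point dried and gold-palladium sputter-coated for scanning electron microscopy.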

Trypanosoma brucei [12] = test: Effect on morphological changes in Trypanosoma brucei bloodstream form assessed as increase in cisternal and vesicular structures within cytosol at 3 mM after 24 hrs by transmission electron microscopy; format: functional, organism-based
Summary of the method: as §4

Trypanosoma brucei [13] = test: Cell cycle arrest in Trypanosoma brucei bloodstream form assessed as accumulation at G2/M phase at 2 mM after 24 hrs using propidium iodide staining by FACS analysis; format: functional
Summary of the method: as §5

Trypanosoma brucei [14] = test: Effect on cell cycle of Trypanosoma brucei bloodstream form assessed as DNA content at 5 uM after 24 hrs using propidium iodide staining by FACS analysis; format: functional
Summary of the method: as §5

Trypanosoma brucei [15] = test: Effect on morphological changes in Trypanosoma brucei bloodstream form assessed as presence of more than one flagellum after 24 hrs using DAPI staining by phase-contrast microscopy; format: functional, organism-based
Summary of the method: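 Bloodstream forms (MITat 1.2, EATRO 427) grown 24 h with or without DHA. Aliquots washed twice in PBS, resuspended, placed on slides and fixed with methanol. Stained 5 min with DAPI (0.1 μg/ml final), then washed. Phase-contrast and fluorescence images scored for nucleus/kinetoplast numbers (1N1K, 1N2K, 2N2K, 2N1K, abnormal). n = 4, Student's t test, SD.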

Trypanosoma brucei [16] = test: Trypanocidal activity against Trypanosoma brucei bloodstream form at < 1 mM; format: functional, organism-based
Trypanosoma brucei [17] = test: Effect on cell cycle of Trypanosoma brucei bloodstream form assessed as DNA content at 1 mM after 24 hrs using propidium iodide staining by FACS analysis; format: functional
Summary of the method: as §5

Trypanosoma brucei [18] = test: Effect on morphological changes in Trypanosoma brucei bloodstream form assessed as presence of myelin-like structures at 3 mM after 24 hrs by transmission electron microscopy; format: functional, organism-based
Summary of the method: as §4

Trypanosoma brucei [19] = test: Effect on morphological changes in Trypanosoma brucei bloodstream form assessed as presence of kinetoplast at 5 mM after 20 hrs by scanning electron microscopy; format: functional, organism-based
Summary of the method: as §6

Trypanosoma brucei [20] = test: Effect on cell cycle of Trypanosoma brucei bloodstream form assessed as DNA content at 4 mM after 24 hrs using propidium iodide staining by FACS analysis; format: functional
Summary of the method: as §5

Trypanosoma brucei [21] = test: Effect on morphological changes in Trypanosoma brucei bloodstream form assessed as presence of atypical combination of number of nucleus at 5 mM after 20 hrs by scanning electron microscopy; format: functional, organism-based
Summary of the method: as §6

Trypanosoma brucei [22] = test: Induction of apoptosis-like programmed cell death in Trypanosoma brucei bloodstream form assessed as loss of mitochondrial-membrane potential at 3 mM after 24 hrs by TMRE staining; format: functional
Summary of the method: as §2

Trypanosoma brucei [23] = test: Trypanocidal activity against Trypanosoma brucei bloodstream form assessed as cell death at 1 mM by spectrophotometry in presence of 1 mM glucose; format: functional, organism-based
Trypanosoma brucei [24] = test: Trypanocidal activity against Trypanosoma brucei bloodstream form assessed as cell death at 1 mM after 40 mins by spectrophotometry; format: functional, organism-based
Trypanosoma brucei [25] = test: Induction of apoptosis-like programmed cell death in Trypanosoma brucei bloodstream form assessed as phosphatidylserine exposure in outer leaflet of plasma membrane at 1 mM after 24 hrs by V-Fluos staining staining; format: functional
Summary of the method: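 After 24 h DHA exposure of axenic bloodstream-form T. brucei MITat 1.2 (EATRO 427; 37°C, 5% CO₂), cells were washed in HEPES buffer (10 mM, pH 7.4, 140 mM NaCl, 5 mM CaCl₂). They were then stained with annexin V-Fluos for 15 min at 4°C and analysed by flow cytometry.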

Question: How did the Activity (Trypanosoma brucei [1]) turn out when `O=C(CO)CO` [DIHYDROXYACETONE] was run?
Answer: Active

Question: What about the Activity (Trypanosoma brucei [2]) of the same compound?
Answer: 12.9%

Question: And the Activity (Trypanosoma brucei [3])?
Answer: 4.9%

Question: What about the Activity (Trypanosoma brucei [4]) of the same compound?
Answer: Active

Question: And the Activity (Trypanosoma brucei [5])?
Answer: 14.4%

Question: And the Activity (Trypanosoma brucei [6])?
Answer: 9.9%

Question: And the Activity (Trypanosoma brucei [7])?
Answer: Active

Question: What about the Activity (Trypanosoma brucei [8]) of the same compound?
Answer: 8%

Question: And the Activity (Trypanosoma brucei [9])?
Answer: 100%

Question: What about the Activity (Trypanosoma brucei [10]) of the same compound?
Answer: 5.9%

Question: And the Activity (Trypanosoma brucei [11])?
Answer: inactive

Question: And the Activity (Trypanosoma brucei [12])?
Answer: Active

Question: And the Activity (Trypanosoma brucei [13])?
Answer: <=70%

Question: And the Activity (Trypanosoma brucei [14])?
Answer: 47%

Question: What about the Activity (Trypanosoma brucei [15]) of the same compound?
Answer: Dose-dependent effect

Question: And the Activity (Trypanosoma brucei [16])?
Answer: Active

Question: What about the Activity (Trypanosoma brucei [17]) of the same compound?
Answer: 4.5%

Question: And the Activity (Trypanosoma brucei [18])?
Answer: Active

Question: And the Activity (Trypanosoma brucei [19])?
Answer: inactive

Question: And the Activity (Trypanosoma brucei [20])?
Answer: 9.7%

Question: What about the Activity (Trypanosoma brucei [21]) of the same compound?
Answer: inactive

Question: And the Activity (Trypanosoma brucei [22])?
Answer: 12.3%

Question: And the Activity (Trypanosoma brucei [23])?
Answer: inactive

Question: And the Activity (Trypanosoma brucei [24])?
Answer: Active

Question: What about the Activity (Trypanosoma brucei [25]) of the same compound?
Answer: 6.3%
